System: K562
Experiment: Growth inhibition of human K562 cells after 48 hrs by sulforhodamine B assay
Type: functional
Details: K562, 48 h
Summary of the method: (§1)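 NCI screen panel. Five 10-fold concentrations from 10^-4 to 10^-8 M. Exposure for the last 48 h of a 72 h incubation. Growth estimated by sulforhodamine B protein assay. GI50 is the concentration giving 50% growth inhibition. Where that level was not reached or was exceeded, the value is given as above or below the highest or lowest concentration tested.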

| Compound | GI50 |
| --- | --- |
| O=C(c1ccco1)N1CCN(C(=O)c2ccco2)C1=S | 1 µM |

System: A498
Experiment: Growth inhibition of human A498 cells after 48 hrs by sulforhodamine B assay
Type: functional
Details: A498, 48 h
Summary of the method: as §1

| Compound | GI50 |
| --- | --- |
| O=C(c1ccco1)N1CCN(C(=O)c2ccco2)C1=S | 16.6 µM |

System: PC-3
Experiment: Growth inhibition of human PC3 cells after 48 hrs by sulforhodamine B assay
Type: functional
Details: PC-3, 48 h
Summary of the method: as §1

| Compound | GI50 |
| --- | --- |
| O=C(c1ccco1)N1CCN(C(=O)c2ccco2)C1=S | 3.9 µM |

System: SF-268
Experiment: Growth inhibition of human SF268 cells after 48 hrs by sulforhodamine B assay
Type: functional
Details: SF-268, 48 h
Summary of the method: as §1

| Compound | GI50 |
| --- | --- |
| O=C(c1ccco1)N1CCN(C(=O)c2ccco2)C1=S | 2.7 µM |

System: U-251
Experiment: Growth inhibition of human U251 cells after 48 hrs by sulforhodamine B assay
Type: functional
Details: U-251, 48 h
Summary of the method: (§2)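 NCI in vitro panel screen. Compounds tested at five 10-fold dilutions, 10^-4 to 10^-8 M. Cells in 96-well plates were exposed for the last 48 h of a 72 h incubation. Viability/growth was read by sulforhodamine B protein assay. GI50 is the concentration giving 50% growth inhibition. Values beyond the tested range are reported as greater or less than the maximum or minimum concentration.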

| Compound | GI50 |
| --- | --- |
| O=C(c1ccco1)N1CCN(C(=O)c2ccco2)C1=S | 9 µM |

System: HCT-15
Experiment: Growth inhibition of human HCT15 cells after 48 hrs by sulforhodamine B assay
Type: functional
Details: HCT-15, 48 h
Summary of the method: as §1

| Compound | GI50 |
| --- | --- |
| O=C(c1ccco1)N1CCN(C(=O)c2ccco2)C1=S | 4.1 µM |

System: HCC 2998
Experiment: Growth inhibition of human HCC2998 cells after 48 hrs by sulforhodamine B assay
Type: functional
Details: HCC 2998, 48 h
Summary of the method: as §1

| Compound | GI50 |
| --- | --- |
| O=C(c1ccco1)N1CCN(C(=O)c2ccco2)C1=S | 12.4 µM |

System: HL-60(TB)
Experiment: Growth inhibition of human HL-60(TB) cells after 48 hrs by sulforhodamine B assay
Type: functional
Details: HL-60, 48 h
Summary of the method: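 NCI 60-cell-line screen protocol: cells exposed to compound at five 10-fold dilutions from 10^-4 to 10^-8 M for the last 48 h of a 72 h incubation. Sulforhodamine B protein assay estimated viability/growth. GI50 (50% growth inhibition) derived; where not reached or exceeded, reported as greater or less than the highest or lowest concentration tested.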

| Compound | GI50 |
| --- | --- |
| O=C(c1ccco1)N1CCN(C(=O)c2ccco2)C1=S | 4 µM |

System: ACHN
Experiment: Growth inhibition of human ACHN cells after 48 hrs by sulforhodamine B assay
Type: functional
Details: not given
Summary of the method: as §1

| Compound | GI50 |
| --- | --- |
| O=C(c1ccco1)N1CCN(C(=O)c2ccco2)C1=S | 4.7 µM |

System: MOLT-4
Experiment: Growth inhibition of human MOLT4 cells after 48 hrs by sulforhodamine B assay
Type: functional
Details: MOLT-4, 48 h
Summary of the method: as §1

| Compound | GI50 |
| --- | --- |
| O=C(c1ccco1)N1CCN(C(=O)c2ccco2)C1=S | 0.3 µM |

System: SK-MEL-2
Experiment: Growth inhibition of human SK-MEL-2 cells after 48 hrs by sulforhodamine B assay
Type: functional
Details: SK-MEL-2, 48 h
Summary of the method: as §1

| Compound | GI50 |
| --- | --- |
| O=C(c1ccco1)N1CCN(C(=O)c2ccco2)C1=S | 14.2 µM |

System: SN12C
Experiment: Growth inhibition of human SN12C cells after 48 hrs by sulforhodamine B assay
Type: functional
Details: not given
Summary of the method: as §2

| Compound | GI50 |
| --- | --- |
| O=C(c1ccco1)N1CCN(C(=O)c2ccco2)C1=S | 3.5 µM |

System: SNB-75
Experiment: Growth inhibition of human SNB75 cells after 48 hrs by sulforhodamine B assay
Type: functional
Details: SNB-75, 48 h
Summary of the method: as §2

| Compound | GI50 |
| --- | --- |
| O=C(c1ccco1)N1CCN(C(=O)c2ccco2)C1=S | 10.4 µM |

System: OVCAR-3
Experiment: Growth inhibition of human OVCAR-3 cells after 48 hrs by sulforhodamine B assay
Type: functional
Details: OVCAR-3, 48 h
Summary of the method: as §1

| Compound | GI50 |
| --- | --- |
| O=C(c1ccco1)N1CCN(C(=O)c2ccco2)C1=S | 2.7 µM |

System: OVCAR-8
Experiment: Growth inhibition of human OVCAR8 cells after 48 hrs by sulforhodamine B assay
Type: functional
Details: OVCAR-8, 48 h
Summary of the method: as §1

| Compound | GI50 |
| --- | --- |
| O=C(c1ccco1)N1CCN(C(=O)c2ccco2)C1=S | 8.8 µM |

System: BT-549
Experiment: Growth inhibition of human BT549 cells after 48 hrs by sulforhodamine B assay
Type: functional
Details: BT-549, 48 h
Summary of the method: as §1

| Compound | GI50 |
| --- | --- |
| O=C(c1ccco1)N1CCN(C(=O)c2ccco2)C1=S | 4.6 µM |

System: TK-10
Experiment: Growth inhibition of human TK10 cells after 48 hrs by sulforhodamine B assay
Type: functional
Details: TK-10, 48 h
Summary of the method: as §2

| Compound | GI50 |
| --- | --- |
| O=C(c1ccco1)N1CCN(C(=O)c2ccco2)C1=S | 6.3 µM |

System: RXF 393
Experiment: Growth inhibition of human RXF393 cells after 48 hrs by sulforhodamine B assay
Type: functional
Details: RXF 393, 48 h
Summary of the method: as §1

| Compound | GI50 |
| --- | --- |
| O=C(c1ccco1)N1CCN(C(=O)c2ccco2)C1=S | 3.6 µM |

System: HCT-116
Experiment: Growth inhibition of human HCT116 cells after 48 hrs by sulforhodamine B assay
Type: functional
Details: HCT-116, 48 h
Summary of the method: as §1

| Compound | GI50 |
| --- | --- |
| O=C(c1ccco1)N1CCN(C(=O)c2ccco2)C1=S | 7.3 µM |

System: IGROV-1
Experiment: Growth inhibition of human IGROV1 cells after 48 hrs by sulforhodamine B assay
Type: functional
Details: IGROV-1, 48 h
Summary of the method: as §1

| Compound | GI50 |
| --- | --- |
| O=C(c1ccco1)N1CCN(C(=O)c2ccco2)C1=S | 6.7 µM |

System: LOX IMVI
Experiment: Growth inhibition of human LOXIMVI cells after 48 hrs by sulforhodamine B assay
Type: functional
Details: not given
Summary of the method: as §1

| Compound | GI50 |
| --- | --- |
| O=C(c1ccco1)N1CCN(C(=O)c2ccco2)C1=S | 3.4 µM |

System: DU-145
Experiment: Growth inhibition of human DU145 cells after 48 hrs by sulforhodamine B assay
Type: functional
Details: DU-145, 48 h
Summary of the method: as §1

| Compound | GI50 |
| --- | --- |
| O=C(c1ccco1)N1CCN(C(=O)c2ccco2)C1=S | 2.7 µM |

System: MDA-N
Experiment: Growth inhibition of human MDA-N cells after 48 hrs by sulforhodamine B assay
Type: functional
Details: not given
Summary of the method: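 NCI screen panel. Five 10-fold concentrations from 10^-4 to 10^-8 M. Exposure for the last 48 h of a 72 h incubation. Growth estimated by sulforhodamine B protein assay. Where that level was not reached or was exceeded, the value is given as above or below the highest or lowest concentration tested.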

| Compound | GI50 |
| --- | --- |
| O=C(c1ccco1)N1CCN(C(=O)c2ccco2)C1=S | 5 µM |

System: M14
Experiment: Growth inhibition of human M14 cells after 48 hrs by sulforhodamine B assay
Type: functional
Details: M14, 48 h
Summary of the method: as §1

| Compound | GI50 |
| --- | --- |
| O=C(c1ccco1)N1CCN(C(=O)c2ccco2)C1=S | 7.7 µM |

System: HT-29
Experiment: Growth inhibition of human HT-29 cells after 48 hrs by sulforhodamine B assay
Type: functional
Details: HT-29, 48 h
Summary of the method: as §1

| Compound | GI50 |
| --- | --- |
| O=C(c1ccco1)N1CCN(C(=O)c2ccco2)C1=S | 5 µM |

System: NCI-H23
Experiment: Growth inhibition of human NCI-H23 cells after 48 hrs by sulforhodamine B assay
Type: functional
Details: NCI-H23, 48 h
Summary of the method: as §1

| Compound | GI50 |
| --- | --- |
| O=C(c1ccco1)N1CCN(C(=O)c2ccco2)C1=S | 19.5 µM |

System: CAKI-1
Experiment: Growth inhibition of human Caki1 cells after 48 hrs by sulforhodamine B assay
Type: functional
Details: CAKI-1, 48 h
Summary of the method: as §1

| Compound | GI50 |
| --- | --- |
| O=C(c1ccco1)N1CCN(C(=O)c2ccco2)C1=S | 5.1 µM |

System: EKVX
Experiment: Growth inhibition of human EKVX cells after 48 hrs by sulforhodamine B assay
Type: functional
Details: not given
Summary of the method: as §1

| Compound | GI50 |
| --- | --- |
| O=C(c1ccco1)N1CCN(C(=O)c2ccco2)C1=S | 13.4 µM |

System: KM12
Experiment: Growth inhibition of human KM12 cells after 48 hrs by sulforhodamine B assay
Type: functional
Details: KM12, 48 h
Summary of the method: as §1

| Compound | GI50 |
| --- | --- |
| O=C(c1ccco1)N1CCN(C(=O)c2ccco2)C1=S | 4 µM |

System: MDA-MB-435
Experiment: Growth inhibition of human MDA-MB-435 cells after 48 hrs by sulforhodamine B assay
Type: functional
Details: MDA-MB-435, 48 h
Summary of the method: as §1

| Compound | GI50 |
| --- | --- |
| O=C(c1ccco1)N1CCN(C(=O)c2ccco2)C1=S | 4 µM |

System: SF-539
Experiment: Growth inhibition of human SF539 cells after 48 hrs by sulforhodamine B assay
Type: functional
Details: SF-539, 48 h
Summary of the method: as §1

| Compound | GI50 |
| --- | --- |
| O=C(c1ccco1)N1CCN(C(=O)c2ccco2)C1=S | 3 µM |

System: NCI-H522
Experiment: Growth inhibition of human NCI-H522 cells after 48 hrs by sulforhodamine B assay
Type: functional
Details: NCI-H522, 48 h
Summary of the method: as §1

| Compound | GI50 |
| --- | --- |
| O=C(c1ccco1)N1CCN(C(=O)c2ccco2)C1=S | 3.1 µM |

System: A549
Experiment: Growth inhibition of human A549 cells after 48 hrs by sulforhodamine B assay
Type: functional
Details: A549, 48 h
Summary of the method: as §1

| Compound | GI50 |
| --- | --- |
| O=C(c1ccco1)N1CCN(C(=O)c2ccco2)C1=S | 9.8 µM |

System: UO-31
Experiment: Growth inhibition of human UO31 cells after 48 hrs by sulforhodamine B assay
Type: functional
Details: UO-31, 48 h
Summary of the method: as §2

| Compound | GI50 |
| --- | --- |
| O=C(c1ccco1)N1CCN(C(=O)c2ccco2)C1=S | 3.7 µM |

System: HOP-62
Experiment: Growth inhibition of human HOP62 cells after 48 hrs by sulforhodamine B assay
Type: functional
Details: HOP-62, 48 h
Summary of the method: as §1

| Compound | GI50 |
| --- | --- |
| O=C(c1ccco1)N1CCN(C(=O)c2ccco2)C1=S | 8.7 µM |

System: OVCAR-4
Experiment: Growth inhibition of human OVCAR4 cells after 48 hrs by sulforhodamine B assay
Type: functional
Details: OVCAR-4, 48 h
Summary of the method: as §1

| Compound | GI50 |
| --- | --- |
| O=C(c1ccco1)N1CCN(C(=O)c2ccco2)C1=S | 15.6 µM |

System: NCI-H322M
Experiment: Growth inhibition of human NCI-H322M cells after 48 hrs by sulforhodamine B assay
Type: functional
Details: not given
Summary of the method: as §1

| Compound | GI50 |
| --- | --- |
| O=C(c1ccco1)N1CCN(C(=O)c2ccco2)C1=S | 15.7 µM |

System: NCI/ADR-RES
Experiment: Growth inhibition of human NCI/ADR-RES cells after 48 hrs by sulforhodamine B assay
Type: functional
Details: not given
Summary of the method: as §1

| Compound | GI50 |
| --- | --- |
| O=C(c1ccco1)N1CCN(C(=O)c2ccco2)C1=S | 15.6 µM |

System: MT4
Experiment: Antiproliferative activity against human MT4 cells assessed as reduction of growth by MTT assay
Type: functional, cell-based
Details: not given
Summary of the method: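 MT-4 lymphoblastoid T cells (ATCC) in RPMI 1640 with 10% FCS, penicillin/streptomycin, checked for mycoplasma. 1 × 10⁴ mock-infected cells per well with serial dilutions from a 100 mM DMSO stock. Incubated 4 days at 37 °C, viable cells counted by MTT. IC50 versus untreated controls by linear regression. Mean of three separate experiments.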

| Compound | IC50 |
| --- | --- |
| O=C(c1ccco1)N1CCN(C(=O)c2ccco2)C1=S | 7.4 µM |

— ChEMBL document CHEMBL1138555, “N-acylated and N,N'-diacylated imidazolidine-2-thione derivatives and N,N'-diacylated tetrahydropyrimidine-2(1H)-thione analogues: synthesis and antiproliferative activity” (Eur J Med Chem, 2009)
